Results reported in ChEMBL document CHEMBL4382220, “Enhancement of the tail hydrophobic interactions within the carbonic anhydrase IX active site via structural extension: Design and synthesis of novel N-substituted isatins-SLC-0111 hybrids as carbonic anhydrase inhibitors and antitumor agents” (Eur J Med Chem, 2019).

Columns and labels:
[1] = biological target: Carbonic anhydrase 1 (Homo sapiens, UniProt P00915); assay: Inhibition of recombinant human carbonic anhydrase 1 by stopped flow CO2 hydration assay
[2] = biological target: Carbonic anhydrase 9 (Homo sapiens, UniProt Q16790)
[3] = biological target: Vascular endothelial growth factor receptor 2 (Homo sapiens, UniProt P35968)
[4] = tested on: MDA-MB-231; assay: Antiproliferative activity against human MDA-MB-231 cells after 48 hrs under hypoxic condition by MTT assay; assay type: functional, cell-based; settings: MDA-MB-231, 48 h
Procedure, shortened: (§1)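 MCF-7 and MDA-MB-231 cells (ATCC) grown in DMEM with 10% heat-inactivated FBS, 1% L-glutamine (2.5 mM), 10 mM HEPES, 50 μg/mL gentamycin and 100 μM CoCl2 as hypoxia inducer, 37 C, 5% CO2. MTT read-out after 48 h exposure. IC50 is the concentration giving 50% growth inhibition relative to untreated controls, mean ± S.D. of three separate experiments.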

[5] = tested on: MDA-MB-231; assay: Induction of apoptosis in human MDA-MB-231 cells assessed as early apoptotic cells after 24 hrs by Annexin V-FITC/propidium iodide staining based flow cytometry (reference value: 0.77%); assay type: functional
[6] = tested on: MCF7; assay: Antiproliferative activity against human MCF7 cells after 48 hrs under hypoxic condition by MTT assay; assay type: functional, cell-based; settings: MCF7, 48 h; procedure, shortened: as §1
[7] = tested on: MDA-MB-231; assay: Induction of apoptosis in human MDA-MB-231 cells assessed as necrotic cells after 24 hrs by Annexin V-FITC/propidium iodide staining based flow cytometry (reference value: 0.51%); assay type: functional
[8] = tested on: MDA-MB-231; assay: Induction of apoptosis in human MDA-MB-231 cells assessed as late apoptotic cells after 24 hrs by Annexin V-FITC/propidium iodide staining based flow cytometry (reference value: 0.26%); assay type: functional

Chain of Vascular endothelial growth factor receptor 2 (P35968 whole entry): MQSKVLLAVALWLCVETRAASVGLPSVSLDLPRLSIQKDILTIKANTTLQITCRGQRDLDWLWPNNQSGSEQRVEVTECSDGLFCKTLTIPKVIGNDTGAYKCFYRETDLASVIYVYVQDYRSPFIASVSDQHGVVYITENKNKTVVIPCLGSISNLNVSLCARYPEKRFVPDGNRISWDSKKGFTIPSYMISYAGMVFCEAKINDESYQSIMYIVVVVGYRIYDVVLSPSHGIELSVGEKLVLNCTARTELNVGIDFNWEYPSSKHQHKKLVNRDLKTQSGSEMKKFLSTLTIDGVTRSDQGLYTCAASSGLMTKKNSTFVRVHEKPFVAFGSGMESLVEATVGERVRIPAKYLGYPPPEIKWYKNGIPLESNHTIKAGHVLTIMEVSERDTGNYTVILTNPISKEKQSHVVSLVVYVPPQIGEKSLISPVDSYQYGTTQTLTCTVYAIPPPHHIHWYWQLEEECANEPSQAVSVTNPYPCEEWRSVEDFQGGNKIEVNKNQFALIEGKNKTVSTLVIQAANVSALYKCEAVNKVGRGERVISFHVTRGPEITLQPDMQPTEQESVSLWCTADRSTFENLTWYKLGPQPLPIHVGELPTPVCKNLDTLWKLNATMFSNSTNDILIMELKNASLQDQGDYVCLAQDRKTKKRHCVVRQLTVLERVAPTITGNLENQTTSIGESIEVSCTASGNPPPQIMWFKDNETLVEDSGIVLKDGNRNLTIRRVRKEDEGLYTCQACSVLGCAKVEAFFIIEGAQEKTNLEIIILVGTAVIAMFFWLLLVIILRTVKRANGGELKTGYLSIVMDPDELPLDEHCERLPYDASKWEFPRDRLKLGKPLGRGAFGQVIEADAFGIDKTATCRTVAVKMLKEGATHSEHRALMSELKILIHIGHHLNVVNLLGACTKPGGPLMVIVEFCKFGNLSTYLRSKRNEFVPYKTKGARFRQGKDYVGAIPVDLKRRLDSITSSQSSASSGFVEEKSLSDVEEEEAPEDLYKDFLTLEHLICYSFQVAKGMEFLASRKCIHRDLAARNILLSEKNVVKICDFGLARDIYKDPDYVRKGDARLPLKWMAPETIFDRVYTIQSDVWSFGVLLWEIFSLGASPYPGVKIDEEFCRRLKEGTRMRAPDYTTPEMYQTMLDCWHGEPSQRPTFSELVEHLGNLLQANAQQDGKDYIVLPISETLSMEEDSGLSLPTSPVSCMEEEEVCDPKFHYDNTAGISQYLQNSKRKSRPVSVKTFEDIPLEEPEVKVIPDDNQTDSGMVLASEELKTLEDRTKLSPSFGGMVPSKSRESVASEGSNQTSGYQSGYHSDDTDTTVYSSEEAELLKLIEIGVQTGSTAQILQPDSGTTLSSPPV
Chain of Carbonic anhydrase 1 (P00915 whole entry): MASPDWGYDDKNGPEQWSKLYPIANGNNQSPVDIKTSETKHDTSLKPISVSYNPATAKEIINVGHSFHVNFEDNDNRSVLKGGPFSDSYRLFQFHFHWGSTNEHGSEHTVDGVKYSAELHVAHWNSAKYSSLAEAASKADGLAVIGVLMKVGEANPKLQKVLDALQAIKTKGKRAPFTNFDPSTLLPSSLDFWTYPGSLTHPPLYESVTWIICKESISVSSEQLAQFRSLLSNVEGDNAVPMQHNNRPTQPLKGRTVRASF

SMILES	Ki [1]	Ki [2]	other results
NS(=O)(=O)c1ccc(NC(=O)Nc2ccc(/N=C3\C(=O)N(Cc4ccccc4)c4ccccc43)cc2)cc1	641 nM	73.2 nM	
CN1C(=O)/C(=N\c2ccc(NC(=O)Nc3ccc(S(N)(=O)=O)cc3)cc2)c2cc(Cl)ccc21	407 nM	5.2 nM	IC50 [3]: 261 nM; IC50 [4]: 7.43 µM; Activity [5]: 7.28%; IC50 [6]: 12.9 µM; Activity [7]: 2.47%; Activity [8]: 11.26%
CN1C(=O)/C(=N\c2ccc(NC(=O)Nc3ccc(S(N)(=O)=O)cc3)cc2)c2ccccc21	898 nM	25.1 nM	
CCCN1C(=O)/C(=N\c2ccc(NC(=O)Nc3ccc(S(N)(=O)=O)cc3)cc2)c2cc(Br)ccc21	2960 nM	26.7 nM	
Cc1ccc(CN2C(=O)/C(=N\c3ccc(NC(=O)Nc4ccc(S(N)(=O)=O)cc4)cc3)c3cc(Br)ccc32)cc1	4640 nM	26.4 nM	
Cc1ccc(CN2C(=O)/C(=N\c3ccc(NC(=O)Nc4ccc(S(N)(=O)=O)cc4)cc3)c3ccccc32)cc1	6570 nM	4.7 nM	IC50 [3]: 462 nM; IC50 [4]: 48.9 µM; IC50 [6]: 11.8 µM
N#Cc1ccc(CN2C(=O)/C(=N\c3ccc(NC(=O)Nc4ccc(S(N)(=O)=O)cc4)cc3)c3ccccc32)cc1	2290 nM	9.7 nM	IC50 [3]: 207 nM; IC50 [4]: 23.2 µM; IC50 [6]: 5.97 µM
N#Cc1ccc(CN2C(=O)/C(=N\c3ccc(NC(=O)Nc4ccc(S(N)(=O)=O)cc4)cc3)c3cc(Cl)ccc32)cc1	8290 nM	34.7 nM	
NS(=O)(=O)c1ccc(NC(=O)Nc2ccc(/N=C3\C(=O)N(Cc4cccc(F)c4)c4ccc(Br)cc43)cc2)cc1	4700 nM	61.2 nM	
CCCN1C(=O)/C(=N\c2ccc(NC(=O)Nc3ccc(S(N)(=O)=O)cc3)cc2)c2ccccc21	939 nM	19.6 nM	
COc1cccc2c1C(=O)c1c(O)c3c(c(O)c1C2=O)C[C@@](O)(C(=O)CO)C[C@@H]3O[C@H]1C[C@H](N)[C@H](O)[C@H](C)O1 [DOXORUBICIN]			IC50 [4]: 8.5 µM

Further lines, with some results ahead:

Ki [1]	Ki [2]	SMILES	other results
5840 nM	36.9 nM	N#Cc1ccc(CN2C(=O)/C(=N\c3ccc(NC(=O)Nc4ccc(S(N)(=O)=O)cc4)cc3)c3cc(Br)ccc32)cc1	
1960 nM	9.2 nM	CN1C(=O)/C(=N\c2ccc(NC(=O)Nc3ccc(S(N)(=O)=O)cc3)cc2)c2cc(Br)ccc21	
607 nM	8.2 nM	CCCN1C(=O)/C(=N\c2ccc(NC(=O)Nc3ccc(S(N)(=O)=O)cc3)cc2)c2cc(Cl)ccc21	IC50 [3]: 384 nM; IC50 [4]: 25.6 µM; IC50 [6]: 7.36 µM
2500 nM	86.1 nM	NS(=O)(=O)c1ccc(NC(=O)Nc2ccc(/N=C3\C(=O)N(Cc4ccccc4)c4ccc(Cl)cc43)cc2)cc1	
5100 nM	58.8 nM	NS(=O)(=O)c1ccc(NC(=O)Nc2ccc(/N=C3\C(=O)N(Cc4cccc(F)c4)c4ccc(Cl)cc43)cc2)cc1	
6150 nM	43 nM	Cc1ccc(CN2C(=O)/C(=N\c3ccc(NC(=O)Nc4ccc(S(N)(=O)=O)cc4)cc3)c3cc(Cl)ccc32)cc1	
5890 nM	41.2 nM	NS(=O)(=O)c1ccc(NC(=O)Nc2ccc(/N=C3\C(=O)N(Cc4ccccc4)c4ccc(Br)cc43)cc2)cc1	
2070 nM	54.5 nM	NS(=O)(=O)c1ccc(NC(=O)Nc2ccc(/N=C3\C(=O)N(Cc4cccc(F)c4)c4ccccc43)cc2)cc1	
